This note sets out measurements from ChEMBL document CHEMBL4765441, “Design, synthesis and anti-cancer activity of pyrrole-imidazole polyamides through target-downregulation of c-kit gene expression” (Eur J Med Chem, 2020).

What is called pIC50 is the negative decadic logarithm of the IC50, by convention in mol/L. What is called inhibition is the change of the read-out against control, counted positive when it falls. Low values mean a response near the control, high ones a response far below the control.

pIC50: −log10 of the molar value. The source made the active and inactive calls. The calls are words filed in the database; no cut-off is given here.

One assay deals with Bel-7402. In words: Antiproliferative activity against human Bel-7402 cells assessed as reduction in cell viability incubated for 48 hrs by xCELLigence RTCA. The format is functional, cell-based. Particulars: Bel-7402, 48 h.
In assay [1] the test system is SGC-7901. In words: Antiproliferative activity against human SGC7901 cells assessed as reduction in cell viability incubated for 48 hrs by xCELLigence RTCA. It is filed as functional, cell-based. Particulars: SGC-7901, 48 h.
The subject of assay [2] is SGC-7901. Kind of assay: Inhibition of cell migration in human SGC7901 cells at 1.5 uM incubated for 48 hrs by inverted fluorescence microscope based scratch wound healing assay. It is filed as functional. In short, it runs like this: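 20 × 10^4 cells per well grown to 80% confluence. Wound scratched with a pipette tip, washed twice with PBS and photographed under an inverted fluorescence microscope. Cells then held in serum-free medium with compound for 48 h. Migration measured as distance moved from the wound edge; mean ± SD, n = 3.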

The subject of assay [3] is SGC-7901. In words: Induction of apoptosis in human SGC7901 cells assessed as viable cells at 7.5 uM incubated for 36 hrs by Annexin V-FITC/propidium iodide staining-based flow cytometric analysis (reference value: 93.2 %). It is filed as functional. Particulars: read-out: Activity. Background: A flow cytometer gives signals particle by particle.
Assay [4] deals with SGC-7901. Kind of assay: Induction of apoptosis in human SGC7901 cells assessed as necrotic cells at 7.5 uM incubated for 36 hrs by Annexin V-FITC/propidium iodide staining-based flow cytometric analysis (reference value: 0.34 %). The format is functional.
The test system of assay [5] is SGC-7901. Kind of assay: Induction of apoptosis in human SGC7901 cells assessed as early apoptotic cells at 15 uM incubated for 36 hrs by Annexin V-FITC/propidium iodide staining-based flow cytometric analysis (reference value: 2.74 %). It is filed as functional.
In assay [6] the test system is SGC-7901. In words: Induction of apoptosis in human SGC7901 cells assessed as late apoptotic cells at 15 uM incubated for 36 hrs by Annexin V-FITC/propidium iodide staining-based flow cytometric analysis (reference value: 3.69 %). It is filed as functional.
In assay [7] the test system is A549. Kind of assay: Induction of apoptosis in human A549 cells assessed as viable cells at 7.5 uM incubated for 36 hrs by Annexin V-FITC/propidium iodide staining-based flow cytometric analysis (reference value: 97.9 %). It is filed as functional. Particulars: read-out: Activity.
The subject of assay [8] is A549. Kind of assay: Induction of apoptosis in human A549 cells assessed as early apoptotic cells at 7.5 uM incubated for 36 hrs by Annexin V-FITC/propidium iodide staining-based flow cytometric analysis (reference value: 1.41 %). The format is functional.
Assay [9] concerns A549. In words: Induction of apoptosis in human A549 cells assessed as necrotic cells at 7.5 uM incubated for 36 hrs by Annexin V-FITC/propidium iodide staining-based flow cytometric analysis (reference value: 0.31 %). The format is functional.
Assay [10] relates to A549. In words: Down regulation of c-kit mRNA expression in human A549 cells at 7.5 uM incubated for 36 hrs by Western blot analysis. The format is functional, cell-based. Particulars: in the assay text read “RT-PCR analysis” for “Western blot analysis”. In short, it runs like this:
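Cells treated for 36 h. Total RNA quantified by Nanodrop and checked on 1.5% agarose with ethidium bromide. 400 ng RNA per one-step RT-PCR with c-kit-specific primers; reverse transcription 30 min at 50 °C, then 2 min at 94 °C. Normalized to β-actin; semi-quantitative.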
On the technique in general: In western blotting, separated proteins are transferred to a membrane and probed.

As to `CC(=O)Nc1cn(C)c(C(=O)Nc2cn(C)c(C(=O)Nc3cc(C(=O)Nc4cn(C)c(C(=O)NCCC(=O)Nc5cn(C)c(C(=O)Nc6cn(C)c(C(=O)NCC[C@@H](N)C(=O)Nc7cc(C(=O)Nc8cc(C(=O)NC[C@@H](O)CC(=O)Nc9cc(C(=O)Nc%10cn(C)c(C(=O)Nc%11cc(C(=O)Nc%12cc(C(=O)NCCC(=O)NCCCN(C)C)n(C)c%12)n(C)c%11)n%10)n(C)c9)n(C)c8)n(C)c7)n6)n5)n4)n(C)c3)n2)n1.Cl.Cl`, the pIC50 was 4.95 in the assay with Bel-7402 and 5.53 in the assay with SGC-7901 [1]. Testing at 1.5 µM with SGC-7901 [2] gave an inhibition of 85.7%. Besides, the values for the viability at 7.5 µM in the assay with SGC-7901 [3] and in the assay on A549 [7] were 56.4% and 60.5%, respectively. Also, the Activity with SGC-7901 [4] was found to be 0.92%; in the assay on SGC-7901 [5] it was 41.7%; with SGC-7901 [6] it was 12.8%; in the assay on A549 [8] it was 22.7%; with A549 [9], 2.76%. Besides, the result with A549 [10] was Active.
